From PubChem BioAssay
Hits are enriched below; roughly 12% of the tested compounds scored in any of these assays.
ABCG2 block = ABCG2 efflux pump inhibitors, primary screen, multiplex with ABCB1, IgMXP3 cells, flow cytometry; Broad substrate specificity ATP-binding cassette transporter ABCG2 (Homo sapiens), Q9UNQ0; JC-1 efflux; inhibition, % at 6.6 µM; actives 0.1% (n = 190,000);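 active = inhibition above 80%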;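 also: 0% = DMSO and 100% = nicardipine control wells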
Target sequence (Q9UNQ0 whole entry, looked up): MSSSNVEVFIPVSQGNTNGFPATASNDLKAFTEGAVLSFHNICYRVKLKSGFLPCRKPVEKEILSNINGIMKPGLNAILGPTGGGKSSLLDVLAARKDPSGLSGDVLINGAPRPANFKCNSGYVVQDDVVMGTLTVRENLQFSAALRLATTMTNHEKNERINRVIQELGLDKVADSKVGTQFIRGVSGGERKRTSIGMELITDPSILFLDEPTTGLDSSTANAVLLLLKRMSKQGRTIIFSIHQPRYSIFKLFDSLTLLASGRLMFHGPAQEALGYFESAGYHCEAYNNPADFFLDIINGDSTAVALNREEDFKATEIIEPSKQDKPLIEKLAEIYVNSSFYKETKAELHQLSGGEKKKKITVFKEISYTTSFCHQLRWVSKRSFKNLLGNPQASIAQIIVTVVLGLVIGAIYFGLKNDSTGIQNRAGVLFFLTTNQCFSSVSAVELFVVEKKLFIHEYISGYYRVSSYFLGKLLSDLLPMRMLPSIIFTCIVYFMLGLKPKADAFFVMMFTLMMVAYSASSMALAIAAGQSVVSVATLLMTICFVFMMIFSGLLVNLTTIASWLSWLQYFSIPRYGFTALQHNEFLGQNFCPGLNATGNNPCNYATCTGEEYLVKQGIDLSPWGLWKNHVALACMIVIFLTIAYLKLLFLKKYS
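Read-out basis: Efflux inhibition in percent versus controls | Test system: ABCG2 IgMXP3 and barcoded ABCB1 CCRF-Adr cell mix | Quantity: 3 million cells/mL in well | Schedule: 10 min at 25 °C | Control set: Nicardipine as high control, DMSO as low control | Reagent: JC-1 as fluorescent efflux pump substrate | Signal: Flow cytometry of retained JC-1 fluorescence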
WT yeast gro inh = growth inhibition of WT strain, primary screen, mitochondrial fusion inhibitor project, WT and mutant strains, chemical genetic | mitochondrial fusion phenotypic screen | inhibition, % at 10 µM | actives 2.1% (n = 190,000); in the data active = inhibition above about 58%; tested in S. cerevisiae
ABCB1 inh = ABCB1 efflux pump inhibitors, primary screen, cell-based, multiplex, flow cytometry, ABCG2 counter-screen | actives 0.067% (n = 190,000) | CCRF-Adr cells, JC-1 efflux | inhibition, % at 6.6 µM | AID 1326, 2008; in the data active = inhibition above about 40%;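 also: 0% = vehicle and 100% = reference inhibitor; higher value means more JC-1 retained so stronger ABCB1 efflux block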
RAM network inh = inhibitors of the yeast RAM network, primary screen, dse1pr::URA3 reporter, 5-FOA selection. S. cerevisiae dse1pr::URA3 reporter, 5-FOA growth OD615, 2 d; analog-sensitive cbk1-as2 kinase mutant strain. AID 868, 2007. inhibition, % at 50 µM. actives 1.8% (n = 190,000);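 active = inhibition above a set limit, 3 SD over mean compound inhibition, cut at about 8.4% in these data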;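 also: 0% = DMSO-only wells with no growth and 100% = 10 µM 1-NA-PP1 full growth; inhibition rescues growth on 5-FOA so higher OD means more RAM inhibition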
Lmaj promast = Leishmania major promastigote growth inhibition, primary screen; Leishmania major promastigotes, resazurin fluorescence viability; inhibition, % at 10 µM; actives 9% (n = 200,000); in the data active = inhibition above about 50%;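 also: promastigotes grown with compound for 44 hours at 28 °C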
Numbers without * were called inactive.

How did CC(=O)Nc1cccc(C(=O)/C=C/c2ccc(F)cc2)c1 do in these assays?
ABCG2 block: 5; WT yeast gro inh: -5; ABCB1 inh: 1; RAM network inh: 1; Lmaj promast: 100*

How did CCCCNc1cnn(-c2ccccc2)c(=O)c1Cl do in these assays?
ABCG2 block: 3; WT yeast gro inh: -15; ABCB1 inh: 0; RAM network inh: 0; Lmaj promast: 49

Results for COc1ccc(C(=O)Nc2ccc(Cc3ccncc3)cc2)cc1Br ?
ABCG2 block: 21; WT yeast gro inh: 35; ABCB1 inh: 1; RAM network inh: 1; Lmaj promast: 2

Results for O=C(/C=C/c1ccccc1[N+](=O)[O-])NCc1ccncc1 ?
ABCG2 block: 1; WT yeast gro inh: -3; ABCB1 inh: 0; RAM network inh: 3; Lmaj promast: 1

How did CCC1(C)CC2(CCCN(CCC(=O)c3ccccc3)C2)CCO1 (centres undefined) do in these assays?
ABCG2 block: 3; WT yeast gro inh: -6; ABCB1 inh: 1; RAM network inh: 0; Lmaj promast: 69*

Results for COc1ccccc1NC(=O)c1ccc(NC(=O)COC(=O)C2(C)CC2(Cl)Cl)cc1 (centres undefined) ?
ABCG2 block: -1; WT yeast gro inh: 35; ABCB1 inh: 0; RAM network inh: 5; Lmaj promast: 8

How did O=C(/C=C/c1ccc(Br)o1)NC(c1ccccc1)c1ccccc1 do in these assays?
ABCG2 block: 17; WT yeast gro inh: 63*; ABCB1 inh: 0; RAM network inh: 4; Lmaj promast: 11

What do the screens show for `O=C(CN1C(=O)/C(=C\c2ccc(F)cc2)Oc2ccccc21)NCc1ccco1`?
ABCG2 block: -1; WT yeast gro inh: 1; ABCB1 inh: 0; RAM network inh: 7; Lmaj promast: -7

What do the screens show for `Cc1ccc(C(=O)CSc2nnc(CNc3ccc(C)cc3C)n2Cc2ccco2)cc1`?
ABCG2 block: 11; WT yeast gro inh: 25; ABCB1 inh: 2; RAM network inh: 2; Lmaj promast: 60*

How did CCOC(=O)c1c(NC(=O)Cn2cc([N+](=O)[O-])cn2)sc2c1CCC2 do in these assays?
ABCG2 block: 1; WT yeast gro inh: 9; ABCB1 inh: 0; RAM network inh: 6; Lmaj promast: -4

Results for Cc1cc(C)n(-c2ccc(C(=O)NC3CCCCC3)cc2)n1 ?
ABCG2 block: 4; WT yeast gro inh: 1; ABCB1 inh: 1; RAM network inh: 1; Lmaj promast: -5

What do the screens show for `Cn1c(C(=O)N2CCN(C(=O)c3ccco3)CC2)cc2c(=O)n3ccccc3nc21`?
ABCG2 block: 4; WT yeast gro inh: -1; ABCB1 inh: 0; RAM network inh: 1; Lmaj promast: 7

What do the screens show for `CC1CCN(CC(=O)NC(=O)NCc2ccccc2)CC1`?
ABCG2 block: -4; WT yeast gro inh: -1; ABCB1 inh: 0; RAM network inh: 1; Lmaj promast: -4

What do the screens show for `Cc1cc(Cl)c(S(=O)(=O)N2CCCC2)cc1OCC(N)=O`?
ABCG2 block: 13; WT yeast gro inh: -10; ABCB1 inh: 1; RAM network inh: 1; Lmaj promast: 4

How did CC(=O)Nc1ccc(S(=O)(=O)N(CCCN2CCOCC2)Cc2cccs2)cc1 do in these assays?
ABCG2 block: -1; WT yeast gro inh: -11; ABCB1 inh: 0; RAM network inh: 2; Lmaj promast: 13

What do the screens show for `O=[N+]([O-])c1ccc2c(c1)[nH]c(=S)n2-c1ccccc1`?
ABCG2 block: -2; WT yeast gro inh: 2; ABCB1 inh: -1; RAM network inh: 5; Lmaj promast: -3

Results for COc1cccc(OCCCn2cc(/C=C3/C(=N)N4C=C(C)SC4=NC3=O)c3ccccc32)c1 ?
ABCG2 block: -3; WT yeast gro inh: 4; ABCB1 inh: 0; RAM network inh: 5; Lmaj promast: 95*

What do the screens show for `COCCn1c(SCC(=O)Nc2ccc(Cl)cn2)nnc1-c1ccncc1`?
ABCG2 block: 8; WT yeast gro inh: 3; ABCB1 inh: 0; RAM network inh: 2; Lmaj promast: 2

Results for O=S(=O)(c1ccc(Cl)cc1)N1CCC(N2CCOCC2)CC1 ?
ABCG2 block: -1; WT yeast gro inh: -6; ABCB1 inh: 0; RAM network inh: 2; Lmaj promast: 91*

Results for O=C(NC1CCCC1)C(c1ccc(Cl)cc1)N(Cc1ccc(F)cc1)C(=O)CCl (centres undefined) ?
ABCG2 block: 3; WT yeast gro inh: 6; ABCB1 inh: 1; RAM network inh: 1; Lmaj promast: 100*

Results for NC(N)=N/N=C/c1ccc(OCc2ccccc2Cl)cc1 ?
ABCG2 block: 2; WT yeast gro inh: 62*; ABCB1 inh: 0; RAM network inh: 3; Lmaj promast: 101*

Results for S=C(Nc1ccccc1Cl)N(Cc1ccccc1)Cc1ccccn1 ?
ABCG2 block: 19; WT yeast gro inh: 64*; ABCB1 inh: 1; RAM network inh: 1; Lmaj promast: 18

Results for CCN(CC)Cc1cc(NC2=NS(=O)(=O)c3ccccc32)ccc1OC(=O)C(C)C ?
ABCG2 block: 6; WT yeast gro inh: 1; ABCB1 inh: 0; RAM network inh: 1; Lmaj promast: 99*

What do the screens show for `COc1cc(C)ccc1OCCOCCN(C)Cc1ccccc1`?
ABCG2 block: 6; WT yeast gro inh: 10; ABCB1 inh: 5; RAM network inh: -1; Lmaj promast: 91*

What do the screens show for `S=c1[nH]nc(-c2ccc3ncccc3c2)n1-c1ccc2c(c1)OCCO2`?
ABCG2 block: 1; WT yeast gro inh: 3; ABCB1 inh: 0; RAM network inh: 2; Lmaj promast: 91*

Results for Clc1ccc(Sc2oc(/C=N/n3cnnc3)cc2Br)cc1 ?
ABCG2 block: 5; WT yeast gro inh: 19; ABCB1 inh: -1; RAM network inh: 3; Lmaj promast: 71*

Results for C=CCN(c1ccccc1)S(=O)(=O)c1ccc(Cl)c(C(=O)OCC(=O)N(C)C2CCS(=O)(=O)C2)c1 (centres undefined) ?
ABCG2 block: 0; WT yeast gro inh: -17; ABCB1 inh: 0; RAM network inh: 4; Lmaj promast: 2

Results for O=c1c2c3c(sc2ncn1/N=C/c1ccc([N+](=O)[O-])o1)CCCC3 ?
ABCG2 block: 2; WT yeast gro inh: -11; ABCB1 inh: 0; RAM network inh: 1; Lmaj promast: 96*

How did CC1CN(CCOCCSc2ccccc2)CC(C)O1 (centres undefined) do in these assays?
ABCG2 block: 14; WT yeast gro inh: 12; ABCB1 inh: 1; RAM network inh: 1; Lmaj promast: 10

What do the screens show for `COc1ccc(Cl)cc1-n1c(C)ccc1C`?
ABCG2 block: 3; WT yeast gro inh: -13; RAM network inh: 1; Lmaj promast: -7

What do the screens show for `CC12CC3(C)CC(C)(C1)CC(C(=O)NC(=S)N1CCOCC1)(C2)C3`?
ABCG2 block: 0; WT yeast gro inh: 5; ABCB1 inh: 0; RAM network inh: -1; Lmaj promast: -1
